Published values from different studies.
Compare with care: the assays were run in different laboratories.
Target: Death-associated protein kinase 1 (DAPK1, Homo sapiens, UniProt P53355)

The remaining binding of O=C(Nc1cccnn1)N1CC(C/C=C/c2cncc(Oc3ccc(C(F)(F)F)cn3)n2)C1 is reported as 98% (cell-free assay, competition with immobilised ligand; 1 µM).
The remaining activity of CC(C)(C)c1nc(-c2cccc(NS(=O)(=O)c3c(F)cccc3F)c2F)c(-c2ccnc(N)n2)s1 is reported as 75% (enzyme activity, inhibitor, radiometric; 1 µM).
Oc1cccc(-c2nc(N3CCOCC3)c3oc4ncccc4c3n2)c1 gave a remaining activity of 30% (enzyme activity, inhibitor; 10 µM).
CCCCN(CCCC)C(=O)CN1C[C@H](c2cc(OC)c3c(c2)OCO3)[C@@H](C(=O)O)[C@@H]1CC(C)(C)CCC has a remaining binding of 100% (cell-free assay, competition with immobilised ligand; 1 µM).
For O=C(Nc1cnn(-c2csc(C(=O)NC3COC3)c2)c1)Nc1c(F)cccc1Cl, the remaining activity was 98.9% (enzyme activity, inhibitor; 5 µM).
For CCN(CC)CCNC(=O)c1c(C)[nH]c(/C=C2\C(=O)Nc3ccc(F)cc32)c1C, the remaining signal was 66.9% (cell-free assay; 0.5 µM).
N#Cc1ccc(Nc2ccc3[nH]c(=O)[nH]c3c2)c(Cl)c1 has a remaining binding of 100% (cell-free assay, competition with immobilised ligand; 1 µM).
With CCCS(=O)(=O)Nc1ccc(F)c(C(=O)c2c[nH]c3ncc(-c4ccc(Cl)cc4)cc23)c1F the inhibition was under 10% (enzyme activity, inhibitor; 1 µM).
The inhibition of Cc1ncc([N+](=O)[O-])n1C(=NO)c1ccccc1C(F)(F)F is reported as 16.5% (enzyme activity, inhibitor; 10 µM).
The remaining signal of Nc1nc(Nc2ccc(S(N)(=O)=O)cc2)nn1C(=O)c1c(F)cccc1F is reported as 93.8% (cell-free assay; 0.5 µM).
With Nc1ncnc2occ(-c3ccc(NC(=O)Nc4cc(C(F)(F)F)ccc4F)cc3)c12 the remaining signal was 29% (cell-free assay, inhibitor; 20 µM).
For CCC(=O)N[C@H]1CC[C@@H](C(=O)N(C)c2ccc(-c3nc4ccccc4o3)cc2)C1, the remaining binding was 96% (cell-free assay, competition with immobilised ligand; 1 µM).
CNC(=O)c1cc(Oc2ccc(NC(=O)Nc3ccc(Cl)c(C(F)(F)F)c3)cc2)ccn1 gave an inhibition of 12% (enzyme activity, inhibitor; 10 µM).
O=C(Nc1cnc(Oc2ccc(F)cc2)nc1)N1CCc2ncccc2[C@@H]1c1ccc(F)cc1 has a remaining binding of 78% (cell-free assay, competition with immobilised ligand; 1 µM).
For FC(F)(F)Oc1cccc(-c2cnc3ccc(-c4ccncc4)nn23)c1, the activity vs control was 101% (enzyme activity, inhibitor, radiometric; 1 µM).
CC(=O)Nc1c(C(C)=O)c(=O)n(C)c2nc(-c3ccc(Cl)cc3Cl)c(-c3ccc(Cl)cc3)cc12 has a remaining binding of 100% (cell-free assay, competition with immobilised ligand; 1 µM).
With CN(C)C1CCN(CC#Cc2nn(C3CCCC3)c3nc(NCc4ccccc4)ncc23)C1 (stereo not drawn) the inhibition was 7% (enzyme activity, inhibitor, FRET; 10 µM).
Cc1cc(NC(=O)c2cccc3cc(-c4cccc5[nH]nc(N)c45)ccc23)ccc1F gave an activity vs control of 88% (enzyme activity, inhibitor; 0.1 µM).
